# Screening results deposited in PubChem BioAssay by several laboratories.
# Rows were chosen to be rich in hits. Some 4.6% of all compounds tested hit in one or more screens of this group.
# Biofilm kill mix: clotrimazole potentiators killing C. albicans biofilm, primary screen, 4-compound mixtures | 0.02% of 120,000 active | AID 1242, 2008 | C. albicans biofilm persisters + clotrimazole, fluorescence viability; primary screen in compound mixtures of four per well | inhibition, % at 7.6 µM;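 active = inhibition above 30.3% in the primary screen of four-compound pools, then above 30% when the compound was retested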;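 note: compounds exposed to preformed 24 h biofilms for 48 h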
#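 Test system: C. albicans CAF4-2 wild-type biofilms; buffer or medium: RPMI/MOPS medium, pH 7.0; schedule: 24 h biofilm formation, then 48 h compound exposure, 37 °C; detection: Alamar Blue fluorescence; measure: percent inhibition of biofilm viability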
# Arbovirus inh: antivirals against arbovirus infection, primary screen, cell-based, full library, 10K replicate subset. arbovirus infection cell-based antiviral screen. 0.37% of 200,000 active. inhibition, % at 10 µM. AID 1251, 2008; in the data active = inhibition above about 30%
# WT yeast gro inh: growth inhibition of WT strain, primary screen, mitochondrial fusion inhibitor project, WT and mutant strains, chemical genetic; AID 1362, 2008; inhibition, % at 10 µM; mitochondrial fusion phenotypic screen; 2.1% of 190,000 active; in the data active = inhibition above about 58%; tested in S. cerevisiae
# RAM network inh: inhibitors of the yeast RAM network, primary screen, dse1pr::URA3 reporter, 5-FOA selection | S. cerevisiae dse1pr::URA3 reporter, 5-FOA growth OD615, 2 d; analog-sensitive cbk1-as2 kinase mutant strain | inhibition, % at 50 µM | 1.8% of 190,000 active | AID 868, 2007;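 active = inhibition above a set limit, 3 SD over mean compound inhibition, cut at about 8.4% in these data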;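 note: inhibition rescues growth on 5-FOA so higher OD means more RAM inhibition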
# NCF1 inh: p47phox/p22phox peptide binding inhibitors, primary screen, biochemical, uHTS, NADPH oxidase regulatory subunit; fluorescence polarization, 2 h; inhibition, % at 24.7 µM; AID 1274, 2008; 0.53% of 220,000 active;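 active = inhibition above about 30%, limit read from the data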
# Hck-Nef inh: inhibitors of Nef-activated human Hck kinase, primary screen, biochemical, Z-Lyte FRET, 384-well, Hck-YEEI; 0.68% of 220,000 active; Tyrosine-protein kinase HCK (Homo sapiens), P08631; Recombinant Hck-YEEI plus Nef, Z-Lyte FRET kinase assay; inhibition, % at 20 µM;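 active = Hck-Nef kinase inhibition above about 50%, limit read from the data; inactive = inhibition below that limit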
# Target sequence (P08631 whole entry, looked up): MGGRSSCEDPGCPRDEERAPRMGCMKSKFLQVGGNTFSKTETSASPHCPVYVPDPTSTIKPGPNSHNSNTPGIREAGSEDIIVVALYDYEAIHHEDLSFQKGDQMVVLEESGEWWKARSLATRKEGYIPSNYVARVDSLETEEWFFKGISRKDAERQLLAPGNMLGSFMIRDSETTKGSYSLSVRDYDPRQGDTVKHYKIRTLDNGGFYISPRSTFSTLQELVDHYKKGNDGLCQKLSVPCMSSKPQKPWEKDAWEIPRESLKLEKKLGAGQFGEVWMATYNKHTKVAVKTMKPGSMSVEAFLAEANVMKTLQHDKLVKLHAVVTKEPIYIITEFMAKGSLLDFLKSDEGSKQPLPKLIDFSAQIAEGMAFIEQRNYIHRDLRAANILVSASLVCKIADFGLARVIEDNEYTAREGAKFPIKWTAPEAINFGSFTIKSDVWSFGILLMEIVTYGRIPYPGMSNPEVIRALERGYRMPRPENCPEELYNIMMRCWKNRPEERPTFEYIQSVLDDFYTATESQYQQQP
# A number is an active result; - = inactive; . = no result given.
SMILES,Biofilm kill mix,Arbovirus inh,WT yeast gro inh,RAM network inh,NCF1 inh,Hck-Nef inh
CCC1CCCCN1c1nc(-c2ccncc2)nc2ccccc12 (stereo not given),.,-,-,-,-,-
COc1cccc2cc(C(=O)N3CCc4ccccc43)c(=O)oc12,.,-,83,-,-,-
CC(C)c1nc(N2CCCC2)c(C#N)c2c1CCCC2,.,-,70.3,-,-,-
O=C(Nc1nnc(-c2ccc3c(c2)CCCC3)o1)c1ccccc1Cl,.,-,-,-,-,-
Cc1cccc2sc(N(CCCN(C)C)C(=O)c3sc4ccccc4c3Cl)nc12,-,-,87.5,-,-,-
Clc1cc(Cl)c(OCc2nc(-c3ccccn3)no2)cc1Cl,.,-,-,11,-,-
COc1cc2c(cc1NC(=O)CC1SC(N3CCCC3)=NC1=O)oc1ccccc12 (stereo not given),.,33,-,-,-,-
CCC(CO)NC1=C([N+](=O)[O-])C(=O)CC(C)(C)C1 (stereo not given),-,-,-,-,-,-
C#CC[N+](C)(C)CCCCCCCCCCCC,-,-,78,-,-,-
CNC(=S)N1CCN(c2ccc([N+](=O)[O-])cc2)CC1,.,-,67,-,-,-
CC(=O)N1CCN(C(=S)NCc2ccccc2)CC1,-,-,-,-,-,-
CCOC(=O)c1cnc(-c2ccccc2)nc1Oc1cccc(Cl)c1,.,-,-,8.9,-,-
COc1cc(/C=C/C(=O)Nc2cc(C(F)(F)F)ccc2Cl)cc(OC)c1OC,.,-,-,-,-,-
COc1c(Cl)cc(C(=O)Nc2ccccc2-c2ccccc2)cc1Cl,.,-,-,8.7,-,-
COc1cccc(C(=O)Nc2nnc(-c3cccs3)s2)c1,.,-,-,-,-,-
O=C(Cn1cncc1-c1ccc([N+](=O)[O-])cc1)Nc1cccc2ccccc12,-,-,-,-,38.4,-
CCc1[nH]c(=O)c(C#N)c2c1CCCC2,.,-,-,-,33,-
COc1cc(C)ccc1OCCOc1ccccc1Cl,.,-,-,-,-,-
c1coc(Cn2c(-c3ccco3)nc3ccccc32)c1,.,-,-,-,-,-
O=C(O)CS(=O)(=O)c1ccc(C(F)(F)F)cn1,-,-,-,-,-,-
COC(=O)c1sccc1NC(=O)CSc1ccccc1NS(=O)(=O)c1ccc(Br)cc1,.,32,-,-,-,-
Cc1cc(-c2ccccc2)nc(-c2ccccc2)c1C,-,-,78,-,-,-
O=C(N/N=C/c1ccc2c(c1)OCO2)c1sc2cc(Cl)ccc2c1Cl,-,-,-,-,31,-
COc1cccc(NC(=O)CN(C)C(C)C(=O)Nc2ccc(S(=O)(=O)N3CCCC3)cc2)c1 (stereo not given),-,-,-,-,-,-
COC(=O)c1cn(NC(=O)C2CCC(C(C)(C)C)CC2)c(=O)c2ccccc12 (stereo not given),.,-,-,-,-,-
SMILES,Biofilm kill mix,Arbovirus inh,WT yeast gro inh,RAM network inh,NCF1 inh,Hck-Nef inh
Oc1cccc(NC(=S)Nc2ccc(SC(F)F)cc2)c1,-,-,-,-,-,-
CN(C)c1nc(N(C)C)nc(N(C#N)CCOc2ccccc2)n1,-,-,-,9.8,-,-
N#CC(c1ccc(Cl)cc1)(c1ncc(C(F)(F)F)cc1Cl)N1CCOCC1 (stereo not given),.,-,69.9,-,-,-
O=c1cc(-c2ccccc2)oc2cc(OCc3ccccc3)cc(O)c12,-,-,-,-,-,-
CCOC(=O)C1=NN(c2ccccc2)C2=NC(C)=C(C(=O)OC)C(c3ccc(C)cc3)N12 (stereo not given),-,-,70,-,-,-
Cc1ccccc1C(=O)O/N=C(\N)c1ccncc1,-,-,-,-,-,-
COC(=O)c1c(NC(=S)Nc2ccc(CC(=O)O)cc2)sc(C)c1C,-,-,-,10.0,-,-
CC1(C)Cc2nc3oc4c(SCC(N)=O)ncnc4c3cc2CO1,-,.,.,.,-,-
